Data set [1] deals with T1, ACE (E.C. 3.4.15.1) from the lungs of rabbits (Oryctolagus cuniculus, UniProt P12822).
T1 sequence (P12822 34-1310): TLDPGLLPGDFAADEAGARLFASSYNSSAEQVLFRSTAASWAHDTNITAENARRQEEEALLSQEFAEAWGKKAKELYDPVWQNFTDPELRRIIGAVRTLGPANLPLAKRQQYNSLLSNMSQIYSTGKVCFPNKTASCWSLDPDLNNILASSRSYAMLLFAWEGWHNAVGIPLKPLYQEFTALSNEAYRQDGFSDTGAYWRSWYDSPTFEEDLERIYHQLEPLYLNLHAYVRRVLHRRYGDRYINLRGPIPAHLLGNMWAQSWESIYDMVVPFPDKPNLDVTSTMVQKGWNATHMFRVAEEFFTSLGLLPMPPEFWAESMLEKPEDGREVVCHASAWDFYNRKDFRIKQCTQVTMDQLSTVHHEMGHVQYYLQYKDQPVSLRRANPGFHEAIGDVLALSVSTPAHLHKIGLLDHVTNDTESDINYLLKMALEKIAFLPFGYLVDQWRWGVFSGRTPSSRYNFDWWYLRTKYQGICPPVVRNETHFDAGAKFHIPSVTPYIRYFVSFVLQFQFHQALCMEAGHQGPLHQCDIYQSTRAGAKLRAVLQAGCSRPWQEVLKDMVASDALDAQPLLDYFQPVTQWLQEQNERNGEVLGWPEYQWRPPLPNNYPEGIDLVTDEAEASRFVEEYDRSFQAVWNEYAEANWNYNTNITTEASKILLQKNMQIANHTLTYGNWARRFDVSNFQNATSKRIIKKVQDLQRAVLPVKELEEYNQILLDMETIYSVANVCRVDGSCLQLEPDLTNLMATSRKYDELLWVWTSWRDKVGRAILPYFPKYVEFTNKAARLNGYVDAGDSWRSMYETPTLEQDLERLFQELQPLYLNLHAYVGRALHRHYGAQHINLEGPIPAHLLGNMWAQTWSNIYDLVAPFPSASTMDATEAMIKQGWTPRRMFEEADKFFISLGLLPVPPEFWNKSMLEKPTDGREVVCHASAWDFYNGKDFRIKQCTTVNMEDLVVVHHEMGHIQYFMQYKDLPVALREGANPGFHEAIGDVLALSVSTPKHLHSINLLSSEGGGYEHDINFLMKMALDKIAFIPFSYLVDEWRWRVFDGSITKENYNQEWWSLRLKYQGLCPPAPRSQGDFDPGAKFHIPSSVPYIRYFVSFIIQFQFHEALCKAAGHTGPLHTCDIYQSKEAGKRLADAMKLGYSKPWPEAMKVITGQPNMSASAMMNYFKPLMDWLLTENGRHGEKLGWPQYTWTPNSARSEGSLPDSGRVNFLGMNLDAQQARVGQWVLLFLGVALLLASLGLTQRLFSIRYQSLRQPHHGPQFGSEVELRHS
As to the kind of experiment: ACE inhibitory. Format: biochemical, rabbit. A digest of the protocol:
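Rabbit-lung ACE (solution at 25 mU mL−1) pre-incubated with sample for 10 min at 37 °C, then 30 min at 37 °C with HHL (10 mM solution in PBS). Stopped with 1 M HCl. Hippuric acid extracted into ethyl acetate, dried under vacuum, redissolved in water and read at A250 against a hippuric acid standard curve. Captopril positive control. % inhibition corrected for blanks; IC50 by non-linear regression; triplicate.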

Data set [2] can be described thus: Observed solubility of the peptide in water. Format: physicochemical.

No end group written: not given here.

On to “ETSGMKPTEL [ETSGMKPTEL, Glu–Thr–Ser–Gly–Met–Lys–Pro–Thr–Glu–Leu]”, for which the IC50 in data set [1] stood at 2.15 ± 0.016 µM. The sequence “ISSMGILVCL [ISSMGILVCL, Ile–Ser–Ser–Met–Gly–Ile–Leu–Val–Cys–Leu]” yielded an IC50 in data set [1] of 3.88 ± 0.004 µM. Also, the solubility in data set [2] is no less than 5000 µg/mL.

The term IC50 denotes the concentration at which inhibition is half-maximal. Higher therefore signals weaker potency. What is called solubility is the concentration that dissolves in the medium under given conditions. A low value points to little dissolved substance.

For the origin of these results see paper PMC9051311 (RSC Advances, 2020).
